The record followed here is ChEMBL document CHEMBL1157357, “Inhibition of siderophore biosynthesis in Mycobacterium tuberculosis with nucleoside bisubstrate analogues: structure-activity relationships of the nucleobase domain of 5'-O-[N-(salicyl)sulfamoyl]adenosine” (J Med Chem, 2008).

Converted amounts (≈) assume the structure as drawn. The source made the active and inactive calls. The calls are words filed in the database; no cut-off is given here.

Data set [1] deals with Mycobacterium tuberculosis. Kind of data set: Antitubercular activity against Mycobacterium tuberculosis H37Rv in iron-replete GAST medium after 10 to 14 days by broth dilution method. It counts as functional. Summed up:
(§1)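 MIC99 by broth microdilution in quadruplicate in GAST, either iron-deficient or supplemented with 200 µM FeCl3. Compounds were added from DMSO stocks, with DMSO-treated controls. Inoculum was 10⁴-10⁵ cells/assay, incubation 37 °C for 10-14 days, and growth read as OD620. MIC99 is the lowest concentration completely inhibiting observable growth.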

For data set [2], the system named is Mycobacterium tuberculosis. Kind of data set: Antitubercular activity against Mycobacterium tuberculosis H37Rv in iron-deficient GAST medium after 10 to 14 days by broth dilution method. It counts as functional. Summed up:
as §1

The nature of data set [3]: Therapeutic index, ratio of IC50 for african green money Vero cells to MIC99 for Mycobacterium tuberculosis H37Rv. Format: cell-based. As to conditions: monkey.
Data set [4] deals with Vero. The data set can be described thus: Cytotoxicity against african green money Vero cells after 48 hrs by MTT assay. It counts as cell-based. The settings on record: Chlorocebus sabaeus.
Data set [5] has as its system Mycobacterium tuberculosis. Kind of data set: Ratio of MIC99 for Mycobacterium tuberculosis H37Rv in iron-replete GAST medium to MIC99 for Mycobacterium tuberculosis H37Rv in iron-deficient GAST medium. Format: functional.
Data set [6] addresses T1, Salicyl-AMP ligase / salicyl-S-ArCP synthetase (Mycobacterium tuberculosis, UniProt P71716).
T1 sequence (P71716 whole entry): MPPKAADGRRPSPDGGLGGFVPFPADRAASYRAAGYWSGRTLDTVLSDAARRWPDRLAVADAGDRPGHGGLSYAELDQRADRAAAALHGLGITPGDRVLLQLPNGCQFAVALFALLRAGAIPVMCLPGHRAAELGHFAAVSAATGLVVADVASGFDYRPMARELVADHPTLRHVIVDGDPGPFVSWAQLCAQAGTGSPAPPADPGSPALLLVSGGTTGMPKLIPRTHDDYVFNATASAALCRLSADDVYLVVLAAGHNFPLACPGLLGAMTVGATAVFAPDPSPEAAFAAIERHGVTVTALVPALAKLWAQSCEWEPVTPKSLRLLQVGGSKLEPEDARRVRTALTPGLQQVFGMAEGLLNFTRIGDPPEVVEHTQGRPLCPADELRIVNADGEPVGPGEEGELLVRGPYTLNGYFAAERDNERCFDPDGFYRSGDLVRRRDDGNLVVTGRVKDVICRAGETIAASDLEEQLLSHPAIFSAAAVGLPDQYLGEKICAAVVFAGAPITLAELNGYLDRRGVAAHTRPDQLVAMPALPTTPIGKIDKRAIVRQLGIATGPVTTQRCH
The data set can be described thus: Inhibition of Mycobacterium tuberculosis recombinant MbtA expressed in Escherichia coli by ATP-PPi exchange assay. As to conditions: read-out: Ki(app).

For data set [7], the species on record is Oryctolagus cuniculus. Kind of data set: Inhibition of protein synthesis in T7 coupled rabbit reticulocyte system by luciferase based translation assay. It counts as functional.

In the case of `CCN(CC)CC.Nc1nc(Nc2ccccc2)nc2c1ncn2[C@@H]1O[C@H](COS(=O)(=O)NC(=O)c2ccccc2O)[C@@H](O)[C@H]1O`, the MIC99 is 0.39 µM in data set [1] and 0.049 µM in data set [2]. Moreover, in data set [3], the selectivity ratio was over 2000. Moreover, in data set [4], the IC50 was over 100000 nM. Also, the Ratio in data set [5] was determined as 8. Also, in data set [6], the Ki was 0.94 nM.
As for `CC(C)CNc1ncnc2c1ncn2[C@@H]1O[C@H](COS(=O)(=O)NC(=O)c2ccccc2O)[C@@H](O)[C@H]1O`, the MIC99 in data set [1] and in data set [2] was over 100 µM each time. This compound showed an IC50 in data set [4] of over 100000 nM. Also, the Ki in data set [6] stood at 1140 nM.
In the case of `O=C(NS(=O)(=O)OC[C@H]1O[C@@H](n2cnc3c(=O)[nH]cnc32)[C@H](O)[C@@H]1O)c1ccccc1O`, the MIC99 in data set [1] and in data set [2] was over 100 µM throughout. This compound also registered an IC50 in data set [4] of over 100000 nM. Moreover, the Ki in data set [6] amounted to 800 nM.
Regarding `CCN(CC)CC.Nc1nc(I)nc2c1ncn2[C@@H]1O[C@H](COS(=O)(=O)NC(=O)c2ccccc2O)[C@@H](O)[C@H]1O`, the MIC99 in data set [1] worked out at 3.12 µM; in data set [2], 0.19 µM. This compound displayed an IC50 in data set [4] of over 100000 nM. Besides, in data set [5], the Ratio turned out to be 16. The Ki in data set [6] is 3.03 nM.
Consider `Nc1ncnc2c1nc(N)n2[C@@H]1O[C@H](COS(=O)(=O)NC(=O)c2ccccc2O)[C@@H](O)[C@H]1O`, for which the MIC99 in data set [1] and in data set [2] was over 50 µM throughout. Besides, the IC50 in data set [4] is over 100000 nM. Further, the Ki in data set [6] turned out to be 183000 nM.
On to `CCN(CC)CC.Nc1cccc2c1ccn2C1CC(COS(=O)(=O)NC(=O)c2ccccc2O)[C@@H](O)[C@H]1O` (single isomer, unassigned), for which the MIC99 is 50 µM in data set [1] and 6.25 µM in data set [2]. Moreover, in data set [4], the half-maximal inhibitory concentration (IC50) was over 100000 nM. The Ratio in data set [5] is on record as 8. For the same compound, the Ki in data set [6] came to 20.1 nM.
As to `CCNc1ncnc2c1ncn2[C@@H]1O[C@H](COS(=O)(=O)[N-]C(=O)c2ccccc2O)[C@@H](O)[C@H]1O.[Na+]`, the MIC99 in data set [1] was 1.56 µM; in data set [2] it was 0.39 µM. In addition, the IC50 in data set [4] was over 100000 nM. For the same compound, the Ratio in data set [5] was found to be 4. In addition, in data set [6], the Ki was 4.4 nM.
`Nc1nc(-c2cccc(-c3ccccc3)c2)nc2c1ncn2[C@@H]1O[C@H](COS(=O)(=O)NC(=O)c2ccccc2O)[C@@H](O)[C@H]1O`: the MIC99 in data set [1] was over 50 µM; in data set [2], 25 µM (≈ 15.5 µg/mL). Moreover, in data set [4], the IC50 is over 100000 nM. Further, the Ki in data set [6] amounted to 1.4 nM.
With `CCCNc1ncnc2c1ncn2[C@@H]1O[C@H](COS(=O)(=O)NC(=O)c2ccccc2O)[C@@H](O)[C@H]1O.CCN(CC)CC`, the results for the MIC99 in data set [1] and in data set [2] were 1.56 µM and 0.39 µM, respectively. Moreover, the IC50 in data set [4] was over 100000 nM. Also, the Ratio in data set [5] came to 4. In data set [6], the Ki was found to be 3.5 nM.
For the compound `[N-]=[N+]=Nc1nc2c(N)ncnc2n1[C@@H]1O[C@H](COS(=O)(=O)NC(=O)c2ccccc2O)[C@@H](O)[C@H]1O`, the MIC99 in data set [1] and in data set [2] was over 50 µM throughout. In data set [4], this compound yielded an IC50 of over 100000 nM. Besides, the Ki in data set [6] turned out to be 42500 nM.
As to `O=C(NS(=O)(=O)OC[C@H]1O[C@@H](n2cnc3c(NCc4ccccc4)ncnc32)[C@H](O)[C@@H]1O)c1ccccc1O`, the MIC99 in data set [1] and in data set [2] was over 100 µM in each case. In data set [4], this compound yielded an IC50 of over 100000 nM. In addition, the Ki in data set [6] is 8260 nM.
In the case of `CC(C)Nc1ncnc2c1ncn2[C@@H]1O[C@H](COS(=O)(=O)[N-]C(=O)c2ccccc2O)[C@@H](O)[C@H]1O.[Na+]`, the MIC99 in data set [1] is over 100 µM; in data set [2], 25 µM. Also, the IC50 in data set [4] is over 100000 nM. For the same compound, in data set [5], the Ratio is given as over 4. For the same compound, the Ki in data set [6] stood at 7 nM.
The matching figures for `CCN(CC)CC.O=C(NS(=O)(=O)OC[C@H]1O[C@@H](n2cnc3c(NC4CC4)ncnc32)[C@H](O)[C@@H]1O)c1ccccc1O`: 6.25 µM, 0.098 µM, over 100000 nM, 64 and 1.85 nM.
Regarding `Nc1ncnc2c1ncn2[C@@H]1O[C@H](COS(N)(=O)=O)[C@@H](O)[C@H]1O`, the outcome in data set [7] was Active.
For `O=C(NS(=O)(=O)OC[C@H]1O[C@@H](n2cnc3c(NC4CCCC4)ncnc32)[C@H](O)[C@@H]1O)c1ccccc1O`, the MIC99 in data set [1] and in data set [2] was over 100 µM throughout. In data set [4], this compound came in with an IC50 of over 100000 nM. For the same compound, in data set [6], the Ki stood at 9410 nM.
On to `CN(C)c1ncnc2c1ncn2[C@@H]1O[C@H](COS(=O)(=O)NC(=O)c2ccccc2O)[C@@H](O)[C@H]1O`, for which the MIC99 in data set [2] was found to be 50 µM (≈ 24.7 µg/mL). For the same compound, in data set [4], the IC50 is over 100000 nM. For the same compound, the Ki in data set [6] amounted to 380 nM.
For the compound `CNc1ncnc2c1ncn2[C@@H]1O[C@H](COS(=O)(=O)[N-]C(=O)c2ccccc2O)[C@@H](O)[C@H]1O.[Na+]`, the results for the MIC99 in data set [1] and in data set [2] were 1.56 µM and 0.39 µM, respectively. The compound further registered an IC50 in data set [4] of over 100000 nM. Also, the Ratio in data set [5] is on record as 4. For the same compound, the Ki in data set [6] is 1.6 nM.
In the case of `Nc1nc(-c2ccccc2-c2ccccc2)nc2c1ncn2[C@@H]1O[C@H](COS(=O)(=O)NC(=O)c2ccccc2O)[C@@H](O)[C@H]1O`, the MIC99 in data set [1] and in data set [2] was over 50 µM each time. Further, the IC50 in data set [4] was over 100000 nM. Besides, the Ki in data set [6] was determined as 47 nM.
On to `Nc1nc(-c2ccc(-c3ccccc3)cc2)nc2c1ncn2[C@@H]1O[C@H](COS(=O)(=O)NC(=O)c2ccccc2O)[C@@H](O)[C@H]1O`, for which the values for the MIC99 in data set [1] and in data set [2] were over 50 µM and 25 µM (≈ 15.5 µg/mL), respectively. The compound further yielded an IC50 in data set [4] of over 100000 nM. Further, the Ki in data set [6] is 0.99 nM.
Consider `Nc1ncnc2c1nc(Br)n2[C@@H]1O[C@H](COS(=O)(=O)NC(=O)c2ccccc2O)[C@@H](O)[C@H]1O`, for which the MIC99 in data set [1] and in data set [2] was over 50 µM each time. The compound further displayed an IC50 in data set [4] of over 100000 nM. For the same compound, the Ki in data set [6] stood at 2050 nM.
Take `Nc1nc(-c2ccccc2)nc2c1ncn2[C@@H]1O[C@H](COS(=O)(=O)NC(=O)c2ccccc2O)[C@@H](O)[C@H]1O`: the MIC99 in data set [1] amounted to 0.39 µM (≈ 0.212 µg/mL); in data set [2] it was 0.049 µM (≈ 0.0266 µg/mL). The compound also registered an IC50 in data set [4] of over 100000 nM.
On to `O=C(NS(=O)(=O)OC[C@H]1O[C@@H](n2cnc3c(NC4CCC4)ncnc32)[C@H](O)[C@@H]1O)c1ccccc1O`, for which the MIC99 in data set [1] and in data set [2] was over 100 µM in each case. In addition, the IC50 in data set [4] was over 100000 nM. In addition, the Ki in data set [6] turned out to be 124 nM.
Consider `CCN(CC)CC.Nc1ncnc2c1ccn2[C@@H]1O[C@H](COS(=O)(=O)NC(=O)c2ccccc2O)[C@@H](O)[C@H]1O`, for which the figures for the MIC99 in data set [1] and in data set [2] were 50 µM and 6.25 µM, respectively. The compound also returned an IC50 in data set [4] of over 100000 nM. Moreover, in data set [5], the Ratio is 8. Moreover, the Ki in data set [6] turned out to be 24.3 nM.
Consider `CCN(CC)CC.Nc1nc(C#Cc2ccccc2)nc2c1ncn2[C@@H]1O[C@H](COS(=O)(=O)NC(=O)c2ccccc2O)[C@@H](O)[C@H]1O`, for which the figures for the MIC99 in data set [1] and in data set [2] were 0.39 µM and 0.049 µM, respectively. In addition, the selectivity ratio in data set [3] is over 2000. In data set [4], the IC50 was over 100000 nM. In data set [5], the Ratio was 8. Moreover, the Ki in data set [6] was 0.4 nM.
